Active and inactive are the calls of the source.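 The calls were made as follows, unless noted: active = inhibition at or above 50% at 10 µM; inactive = inhibition below 50%.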
Key:
[1] = inhibitors of TNFa-induced NFkB p65 translocation, primary screen, imaging, HUVEC, MLSMR starter and 10KST1 sets (AID 438;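 active = inhibition above 20% together with a positive visual image hit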;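 also: compound added about 3h40 before a 20 min TNFalpha stimulation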;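 as to inhibition: signal is the nuclear over cytoplasmic p65 intensity ratio per well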); conditions: HUVEC TNFa-induced p65 nuclear translocation; cell count: measured here: nuclei count (cytotoxicity indicator), at 2.08 µM; inhibition: at 2 µM, stronger effect = higher value, 0% TNFa-plus-vehicle, 100% no-TNFa wells
[2] = inhibitors of mutant huntingtin aggregation, primary screen, imaging, exon1htt(103Q)mCFP cells, high-content imaging (AID 483;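 active = visual image review flags a hit and inhibition of aggregation exceeds 20%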;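 also: compound exposure lasted 3 days before fixation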;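 as to nuclei count: percent of the per-plate median nuclei count of sample wells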); conditions: exon1htt(103Q)mCFP cell line, aggregate imaging, at 2 µM; inhibition of aggregation: stronger effect = higher value; nuclei count: measured here: cell count, toxicity
[3] = inhibitors of E-selectin induction by TNFa, primary screen, imaging, HUVEC, immunofluorescence, MLSMR starter and 10KST1 sets (AID 487;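 active = visually confirmed hit in the image check and inhibition above 20%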;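 as to inhibition: signal is fraction of cell area covered by stained E-selectin grains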;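 as to nuclei count: 100% = median nuclei count of all wells on the same plate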); conditions: HUVEC TNFalpha-induced E-selectin immunofluorescence imaging, at 2 µM; inhibition: stronger effect = higher value; nuclei count: measured here: cell number, toxicity
[4] = molecular target: Voltage-gated potassium channel subunit beta-2 (Rattus norvegicus) (UniProt P62483); experiment: KvBeta enzyme negative modulators, primary screen, biochemical, NADPH fluorescence (AID 622;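 active = fluorescence slope higher than the sample average by over 3 SD, cut at about -0.22 in these data, passing the limit was not always enough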;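 also: slope of raw intensity against log time taken from 70 to 1610 s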); conditions: recombinant KvBeta, 4-cyanobenzaldehyde reduction, at 10 µM, stronger effect = higher value
[5] = molecular target: Voltage-gated potassium channel subunit beta-2 (Rattus norvegicus) (UniProt P62483); experiment: KvBeta positive modulators, primary screen, biochemical, NADPH fluorescence (AID 623;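 active = NADPH fluorescence slope more negative than the mean of all samples by about 3 SD, 99.7% confidence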;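 also: fluorescence intensity change per second fitted from 20 to 320 s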); conditions: Recombinant KvBeta, NADPH fluorescence decrease slope, 10 min; at 10 µM; stronger effect = lower value
[6] = molecular target: Muscarinic acetylcholine receptor M4 (Homo sapiens) (UniProt P08173); experiment: compounds altering M4/GIRK thallium flux, either direction, primary screen, M4 allosteric agonist project, cell-based, HEK293 M4/GIRK, BTC-AM (AID 625;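 active = fluorescence slope after compound addition differing from the mean of all tested samples at 99.7% confidence, mostly higher but some lower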;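 also: thallium influx through GIRK channels coupled to M4 in HEK293 cells with BTC-AM dye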); conditions: at 10 µM, actives lie on both sides
Summary of the method: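 Material: HEK293 cells with M4 receptor and GIRK channels; Times: cells overnight at 37 °C, BTC-AM loading 1 h, reads 2 min total; Technique: kinetic BTC-AM fluorescence sampled at 1 Hz, 10 s pre-addition baseline; Read-out basis: slope over 15–24 s of trace normalized to starting intensity; Controls: carbachol positive, DMSO negative.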

[7] = inhibitors of Sendai virus-induced IRF3 signaling, primary screen, TLR/RLR signaling modifier project, cell-based, Sendai virus stimulus, luciferase, 10K MLSCN set (AID 602276); conditions: HEK293 RL24 IRF3 luciferase reporter, at 10 µM, stronger effect = higher value;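 also: firefly luciferase from ISG56 promoter only with Renilla not read in this screen; 0% = Sendai virus plus DMSO and 100% = medium plus DMSO without virus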
[8] = inhibitors of poly I:C-induced TLR3 signaling, primary screen, cell-based, poly I:C stimulus, luciferase, 10K MLSCN set (AID 602277;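 active = inhibition of the reporter signal at or above 50%; inactive = inhibition below 50%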); conditions: HEK293-TLR3 RL24 IRF3 luciferase reporter, at 10 µM, stronger effect = higher value

Sequence of Voltage-gated potassium channel subunit beta-2 (Rattus norvegicus) (P62483 whole entry, looked up): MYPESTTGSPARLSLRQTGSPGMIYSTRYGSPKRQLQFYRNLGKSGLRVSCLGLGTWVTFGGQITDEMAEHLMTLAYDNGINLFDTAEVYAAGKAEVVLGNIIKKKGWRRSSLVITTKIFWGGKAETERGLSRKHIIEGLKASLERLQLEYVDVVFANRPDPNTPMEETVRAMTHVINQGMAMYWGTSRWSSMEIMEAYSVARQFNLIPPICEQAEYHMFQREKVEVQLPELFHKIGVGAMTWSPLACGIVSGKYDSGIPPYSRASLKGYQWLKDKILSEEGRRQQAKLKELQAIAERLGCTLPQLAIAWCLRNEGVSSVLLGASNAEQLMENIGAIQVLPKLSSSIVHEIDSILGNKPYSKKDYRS
Sequence of Muscarinic acetylcholine receptor M4 (Homo sapiens) (P08173 whole entry, looked up): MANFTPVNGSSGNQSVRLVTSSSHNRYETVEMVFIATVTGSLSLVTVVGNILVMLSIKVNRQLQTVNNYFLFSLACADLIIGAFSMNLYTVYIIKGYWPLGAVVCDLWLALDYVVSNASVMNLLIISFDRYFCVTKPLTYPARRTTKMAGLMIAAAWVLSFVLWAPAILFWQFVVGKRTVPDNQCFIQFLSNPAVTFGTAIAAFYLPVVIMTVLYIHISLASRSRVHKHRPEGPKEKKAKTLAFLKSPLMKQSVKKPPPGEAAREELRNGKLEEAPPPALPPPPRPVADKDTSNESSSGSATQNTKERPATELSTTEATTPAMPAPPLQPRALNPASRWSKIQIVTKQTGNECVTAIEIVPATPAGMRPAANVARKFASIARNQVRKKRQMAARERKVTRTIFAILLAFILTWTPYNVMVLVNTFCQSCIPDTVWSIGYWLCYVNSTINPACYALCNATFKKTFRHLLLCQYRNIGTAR

Row | Structure (SMILES) | cell count [1] | inhibition [1] | inhibition of aggregation [2] | nuclei count [2] | inhibition [3] | nuclei count [3] | fluorescence slope [4] | NADPH fluorescence slope [5] | fluorescence slope [6] | inhibition [7] | inhibition [8]
1 | O=C(COC(=O)c1ccc(S(=O)(=O)Nc2ccccc2)cc1)NCCN1C(=O)CSC1=O | 396 | -3.1% (inactive) | 2.9% (inactive) | 105% | -88.8% (inactive) | 117% | -0.372 (inactive) | -8.7e-05 (inactive) | 0.0079 (inactive) | 0.13% (inactive) | 19.9% (inactive)
2 | O=C(c1ccccc1)c1ccc2nc[nH]c2c1 | 762 | -1.2% (inactive) | -14.8% (inactive) | 94.7% | -48.9% (inactive) | 128% | -0.571 (inactive) | -3.1e-05 (inactive) | 0.00464 (inactive) | -13.6% (inactive) | -34.9% (inactive)
3 | O=C(CSc1nc2ccccc2n1CC(=O)N1CCCC1)Nc1nccs1 | 676 | 1% (inactive) | -9.6% (inactive) | 99.7% | -3.7% (inactive) | 131% | -0.484 (inactive) | -0.000183 (inactive) | 0.00508 (inactive) | 2.67% (inactive) | 14% (inactive)
4 | CC(C)(C)SCCNC(=O)COc1ccccc1 | 368 | -2.3% (inactive) | 16.8% (inactive) | 91.5% | -16.9% (inactive) | 110% | -0.32 (inactive) | -4.6e-05 (inactive) | 0.00624 (inactive) | 1.01% (inactive) | -18% (inactive)
5 | Cc1ccc(-c2nn(C)c(=O)c3ccccc23)cc1S(=O)(=O)N1CCOCC1 | 595 | -10.5% (inactive) | -24.4% (inactive) | 101% | -64.2% (inactive) | 102% | -0.511 (inactive) | -2.7e-05 (inactive) | 0.0045 (inactive) | 8.97% (inactive) | 30.3% (inactive)
6 | COc1cc(NC(=O)c2cc(-n3cnnc3)ccc2Cl)cc(OC)c1 | 224 | -8.1% (inactive) | -12.2% (inactive) | 97.9% | -46.1% (inactive) | 95.5% | -0.479 (inactive) | -8.2e-05 (inactive) | 0.00479 (inactive) | 15.2% (inactive) | 17.9% (inactive)
7 | O=C(Cn1nnc(-c2ccncc2)n1)Nc1ccc2c(c1)CCC2 | 674 | -8.6% (inactive) | 5% (inactive) | 89.1% | -115% (inactive) | 140% | -0.465 (inactive) | -6.3e-05 (inactive) | 0.00619 (inactive) | -0.547% (inactive) | -23.3% (inactive)
8 | O=C(CP(=O)(c1ccccc1)c1ccccc1)N1CCCCC1 | 378 | 6.6% (inactive) | -16% (inactive) | 105% | -29.8% (inactive) | 107% | -0.528 (inactive) | -1.9e-05 (inactive) | 0.00576 (inactive) | 18% (inactive) | 22.1% (inactive)
9 | CCCn1c(=N)n(CC(=O)c2cccs2)c2ccccc21 | 427 | 3.8% (inactive) | -0.8% (inactive) | 87.6% | -47% (inactive) | 114% | -0.552 (inactive) | -2.9e-05 (inactive) | 0.00423 (inactive) | 2.39% (inactive) | 3.66% (inactive)
10 | CCOC(=O)c1c(C)oc2c1c(C=NCc1ccccn1)c(O)c1ccccc12 | 738 | 4.7% (inactive) | 7.3% (inactive) | 84.9% | -112% (inactive) | 124% | -0.322 (inactive) | -2.5e-05 (inactive) | 0.00123 (inactive) | 8.4% (inactive) | 29.2% (inactive)
11 | N#CC1=C(N)Oc2n[nH]c(-c3ccncc3)c2C1c1ccsc1 (stereo not drawn) | 387 | -1.5% (inactive) | -10.3% (inactive) | 109% | 35.9% (inactive) | 98.6% | -0.546 (inactive) | 1.9e-05 (inactive) | 0.00579 (inactive) | -2.51% (inactive) | -6.52% (inactive)
12 | CC1CN(c2nc3ccccn3c(=O)c2/C=C(\C#N)S(=O)(=O)c2ccccc2)CC(C)O1 (stereo not drawn) | 570 | 8.1% (inactive) | 3.6% (inactive) | 98.6% | 56.6% (inactive) | 104% | -0.513 (inactive) | -0.000138 (inactive) | 0.00288 (inactive) | -1.56% (inactive) | -21.6% (inactive)
13 | COc1cccc2cc(C(=O)n3ccc(C)n3)c(=O)oc12 | 297 | -8% (inactive) | -15.2% (inactive) | 93.5% | 10.9% (inactive) | 88.2% | -0.409 (inactive) | 1.2e-05 (inactive) | 0.00485 (inactive) | 13.4% (inactive) | 12.3% (inactive)
14 | COc1ccc(C(=O)Nn2c(SCC(=O)NCC3CCCO3)nc3ccccc3c2=O)cc1 (stereo not drawn) | 512 | -3.6% (inactive) | 13.2% (inactive) | 103% | -60.6% (inactive) | 106% | -0.511 (inactive) | -6.1e-05 (inactive) | 0.00522 (inactive) | 15.1% (inactive) | 49.1% (inactive)
15 | CC(C)(C)Nc1nc(OCC(F)(F)F)nc(OCC(F)(F)F)n1 | 448 | 11.9% (inactive) | -14.2% (inactive) | 103% | -0.8% (inactive) | 114% | -0.424 (inactive) | -0.000395 (inactive) | 0.00457 (inactive) | 7.39% (inactive) | 8.5% (inactive)
16 | O=C(NC1CCc2ccccc21)C1CCN(S(=O)(=O)c2ccc(-n3cnnn3)cc2)CC1 (stereo not drawn) | 698 | 7.5% (inactive) | -23.2% (inactive) | 118% | -37.5% (inactive) | 91.8% | -0.553 (inactive) | 1.5e-06 (inactive) | 0.00483 (inactive) | 15.1% (inactive) | 30.1% (inactive)
17 | Cc1cc2oc(C(=O)NC3CCS(=O)(=O)C3)c(C)c2cc1C (stereo not drawn) | 328 | 5.6% (inactive) | -2.9% (inactive) | 97% | -75.1% (inactive) | 118% | -0.576 (inactive) | -3.1e-05 (inactive) | 0.00365 (inactive) | 9.17% (inactive) | -12% (inactive)
18 | O=C(O)c1[nH]nc2c1COc1ccccc1-2 | 308 | 13.1% (inactive) | -9.9% (inactive) | 97% | 14.8% (inactive) | 102% | -0.551 (inactive) | -0.000118 (inactive) | 0.00437 (inactive) | 14.5% (inactive) | 22.3% (inactive)
19 | CS(=O)(=O)N(CC(=O)N1CCCCCC1)c1ccccc1 | 324 | -0.2% (inactive) | 1.9% (inactive) | 82.8% | -11.6% (inactive) | 106% | -0.452 (inactive) | -3.4e-05 (inactive) | 0.00505 (inactive) | 11.4% (inactive) | 8.59% (inactive)
20 | Cc1ccc(O)c(C(=O)c2cc(C#N)c(=O)n(CC3CCCO3)c2)c1 (stereo not drawn) | 449 | -20.3% (inactive) | 33.7% (active) | 70.1% | 82.1% (active) | 53.1% | -0.561 (inactive) | -4.5e-05 (inactive) | 0.00669 (inactive) | 15% (inactive) | 24.8% (inactive)
21 | c1ccc(Cn2nnnc2C(c2ccccn2)N2CCOCC2)cc1 (stereo not drawn) | 485 | 2.1% (inactive) | -13% (inactive) | 81.4% | -85.1% (inactive) | 116% | -0.577 (inactive) | -4.9e-05 (inactive) | 0.00747 (inactive) | -6.48% (inactive) | 2.75% (inactive)
22 | Cc1[nH]c(=O)[nH]c(=O)c1S(=O)(=O)Nc1ccc(Oc2ccccc2)cc1 | 638 | -3.2% (inactive) | -7.6% (inactive) | 117% | -25.8% (inactive) | 107% | -0.574 (inactive) | -2.9e-05 (inactive) | 0.00503 (inactive) | 19.8% (inactive) | 24.8% (inactive)
23 | COc1cccc(-n2c(SCC(=O)OC(C)C)nnc2-c2cccnc2)c1 | 402 | -3.3% (inactive) | -5.3% (inactive) | 96.8% | -29.7% (inactive) | 113% | -0.459 (inactive) | -4.2e-05 (inactive) | 0.00575 (inactive) | 9.67% (inactive) | 13.7% (inactive)
24 | CC(C(=O)N1c2ccc(F)cc2CCC1C)N1C(=O)c2ccccc2C1=O (stereo not drawn) | 490 | 5% (inactive) | 1.1% (inactive) | 118% | -158% (inactive) | 138% | -0.452 (inactive) | -4.6e-05 (inactive) | 0.00501 (inactive) | 10.8% (inactive) | 11.7% (inactive)
25 | CCCc1nc2ccccc2c2nc(N)nn12 | 435 | 7.7% (inactive) | 13.1% (inactive) | 82.1% | 21.4% (inactive) | 101% | -0.458 (inactive) | 3.4e-05 (inactive) | 0.00513 (inactive) | 13.7% (inactive) | 12.1% (inactive)
26 | CC(Sc1nnc(-c2cc3ccccc3o2)n1-c1ccccc1)C(=O)O (stereo not drawn) | 613 | 0.8% (inactive) | 14.7% (inactive) | 105% | -223% (inactive) | 108% | -0.585 (inactive) | -5.2e-05 (inactive) | 0.00554 (inactive) | 21.2% (inactive) | 39.8% (inactive)
27 | CCc1ccc(NS(=O)(=O)c2cccs2)cc1 | 421 | 4.3% (inactive) | -18.3% (inactive) | 105% | -82% (inactive) | 109% | -0.634 (inactive) | 3e-06 (inactive) | 0.00357 (inactive) | -6.86% (inactive) | -9.13% (inactive)
28 | O=C(CCCCCn1c(=O)[nH]c2ccsc2c1=O)N1CCCCC1 | 306 | -1.8% (inactive) | 25.2% (inactive) | 91.7% | -75% (inactive) | 85.7% | -0.457 (inactive) | -2.3e-05 (inactive) | 0.0042 (inactive) | 18.4% (inactive) | 6.28% (inactive)

From PubChem BioAssay
